Screens (PubChem)
Jurkat NFkB inh: inhibitors of the PMA/ionomycin-induced NF-kB reporter in Jurkat cells; AID 435003; 330,000 tested, 0.53% active; PMA/ionomycin-induced NF-kB luciferase reporter, luminescence; inhibition, % at 4 µM; in the data active = inhibition above about 50%
GPR7 antagonist: antagonists of human GPR7 (neuropeptides B/W receptor 1); GPR7-expressing cells, fluorescence antagonist assay; inhibition, % at 4.4 µM; 290,000 tested, 1.1% active; in the data active = inhibition above about 16%, passing the limit was not always enough;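 note: cells stimulated with the agonist NPW; 0% = agonist with vehicle and 100% = vehicle without agonist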
Target sequence (P48145 whole entry, looked up): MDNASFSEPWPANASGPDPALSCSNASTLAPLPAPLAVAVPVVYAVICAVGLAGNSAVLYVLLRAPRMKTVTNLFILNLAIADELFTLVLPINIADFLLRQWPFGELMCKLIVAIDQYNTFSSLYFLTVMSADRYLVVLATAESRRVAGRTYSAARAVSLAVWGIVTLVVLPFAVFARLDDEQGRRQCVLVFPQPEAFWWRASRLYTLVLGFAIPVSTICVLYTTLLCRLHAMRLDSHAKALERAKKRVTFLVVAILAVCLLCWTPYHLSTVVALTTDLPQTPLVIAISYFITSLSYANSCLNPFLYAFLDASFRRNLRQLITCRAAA
T cruzi repl: blocks replication of Trypanosoma cruzi | T. cruzi beta-gal in NIH3T3, luminescence, 90 h | inhibition, % (concentration not given with the values) | 300,000 tested, 1.4% active | AID 1885;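 active = mean inhibition across valid replicates above about 55%, limit read from the data; inconclusive = mean below that limit but half or more replicates reach it; inactive = mean below it, under half of replicates reach it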;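 note: signal also drops with host cell toxicity which is not excluded here; 0% = plate median of DMSO wells and 100% = zero luminescence signal; higher percent means less beta-gal luminescence so fewer parasites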
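Test system: β-gal T. cruzi (Tulahuen C4) inside NIH/3T3 cells / Quantity: 5,000 cells/well / Measured by: luminescence from GalScreen with 0.05% NP40, read after 60 min / Medium: DMEM plus 2% FBS / Measure: parasite load inhibition, % / Reagent: Tulahuen C4 trypomastigotes, 5000/well / Schedule: co-culture of at least 90 h after 3 h attachment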
HSF1 activator: increases HSF-1 driven luciferase reporter signal | activation, % at 9 µM | AID 504408 | 300,000 tested, 1.7% active | NIH3T3-HGL HSF-1 luciferase reporter, MG132, 8 h; 100% = twice DMSO control signal;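 active = mean replicate activation of at least 50% with a set share of replicates each reaching 50%; inconclusive = only one of those two conditions met; inactive = mean below 50% and too few replicates reaching it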;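 note: 0% = median of the neutral control wells and 100% = twice that signal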
697 NFkB inh: lowers PMA/ionomycin-induced NF-kB signal in 697 B cells; 330,000 tested, 0.33% active; inhibition, % at 4 µM; 697 B-cell NF-kB luciferase reporter, 16 h; in the data active = inhibition above about 35%
HSF1 inh: HSF1 inhibition. NIH3T3-HGL HSE-luciferase, MG132-induced, luminescence 8 h; stronger effect = lower value. activity change, negative = inhibition, % at 7.5 µM (by protocol). 300,000 tested, 0.77% active. AID 2098;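 active = more than half of replicate wells show activity change below -50%, luminescence cut by over half; inconclusive = some wells, but at most half, below -50%; inactive = no replicate well below -50%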;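 note: luciferase reports HSF-1 transcriptional activity via heat shock element; 0% = median of DMSO wells and -100% = zero luminescence signal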
Starred values were filed as active, the others as inactive; ? = inconclusive; . = not tested or not shown. Sampled rows, rich in hits. Any-hit rate of the full collection: about 4.8%.

SMILES | Jurkat NFkB inh | GPR7 antagonist | T cruzi repl | HSF1 activator | 697 NFkB inh | HSF1 inh
CCOc1ccc(CNC(=O)CCS(=O)(=O)c2ccc3c(c2)NC(=O)CO3)cc1OC | 6 | -16 | 1 | -2 | 7 | -4
CC(=O)Cc1nsc(Nc2ccc(Cl)cc2)n1 | -35 | -7 | . | . | -18 | .
Cn1c(SCC(=O)NCC2CCCO2)ncc(C(=O)Nc2ccc(Cl)cc2)c1=O (stereo not drawn) | -37 | . | -15 | 57* | -38 | 29
S=c1sc2c(Cl)ncnc2n1-c1ccccc1 | . | 75* | 59* | 565* | . | 478
COc1ccc(CC(=O)Nc2cc(C)on2)cc1 | -11 | 9 | -2 | -93 | 16 | -91*
CCN1C(=O)[C@H]2[C@@H](c3ccc(C)cc3)N3C(=O)N(c4cccc(Br)c4)C(=O)[C@@]3(CC(C)C)[C@H]2C1=O | 8 | . | -5 | 0 | -1 | 4
Nc1ccc(N(c2ccccc2)c2ccc(N)cc2)cc1 | -4 | 3 | 58* | -8 | 11 | -2
C=CCOC(=O)/C(=C/c1cccc2ccccc12)NC(=O)c1ccccc1 | -80 | 0 | 11 | 72* | -165 | 54
O=C(O)c1ccc2nc(-c3ccccc3)sc2c1 | 22 | -8 | 7 | -57 | -134 | -58*
CC(C)CCNC(=O)c1csc2c1CCCCC2 | -17 | -6 | -11 | 27 | -16 | 9
O=C(COC(=O)c1cccnc1Cl)Nc1ccc2c(c1)OCCO2 | -11 | -3 | -14 | 42 | 3 | 18
Nc1nc(Nc2cccc(F)c2)nc2ccccc12 | -109 | -10 | 37 | 56* | -133 | 36
COc1ccccc1N1CCN(C(=S)Nc2ccc(F)cc2)CC1 | 2 | 7 | 12 | -75 | -17 | -73*
Cc1nnc(SCc2ccc(Cl)cc2)nc1/C=C/N(C)C | -1 | -3 | 61* | 7 | -4 | 3
Cc1cc(F)ccc1S(=O)(=O)N1CCCOC1CNC(=O)C(=O)NCc1ccccn1 (stereo not drawn) | 1 | -15 | -7 | -8 | 11 | -2
CCOc1ccc(/C=C(\C#N)C(=O)c2c(C)[nH]c3ccccc23)cc1OC | 6 | -8 | -11 | 11 | 24 | 0
FC(F)Sc1ccc(NC(=S)NC2CCCC2)cc1 | -59 | -8 | -5 | -31 | -91 | -14
OC1(Cc2ccccc2)CCNCC1 | -2 | -18 | 3 | 7 | -7 | 2
Oc1cc(-n2cccn2)c(O)cc1-n1cccn1 | . | 46* | 53 | -35 | . | -22
C#C[C@]1(O)CC[C@H]2[C@@H]3CCc4cc(OC5CCCC5)ccc4[C@H]3CC[C@@]21C | -17 | -15 | 55* | 1 | -18 | 6
Cc1cc(C)nc(/N=C(\N)Nc2ccc3c(c2)OCCO3)n1 | 36 | -3 | -8 | -60 | -15 | -54*
O=[N+]([O-])c1ccc(S(=O)(=O)N2CCN(Cc3c[nH]c4ccccc34)CC2)cc1 | 2 | 7 | 74* | -6 | 21 | 6
Cc1cccc(OCCNS(=O)(=O)c2ccc(Cl)cc2)c1 | 1 | . | . | . | 30 | .
COC(=O)c1cc(S(=O)(=O)NCC2CCN(Cc3ccccc3F)CC2)c[nH]1 | -6 | 4 | 10 | -2 | -60 | 1
C/C(=N/NC(=S)Nc1cccc(C)c1)c1cccc([N+](=O)[O-])c1 | 11 | -7 | 56* | 23 | -2 | 9
SMILES | Jurkat NFkB inh | GPR7 antagonist | T cruzi repl | HSF1 activator | 697 NFkB inh | HSF1 inh
Cc1cc(OCCOCCN(C)CCO)cc(C)c1Cl | -22 | 10 | 37 | 4 | -13 | -13
COC(=O)C(NC(=O)c1ccc(F)cc1)(Nc1nc(C)cs1)C(F)(F)F (stereo not drawn) | 4 | 17* | -8 | -12 | 6 | -2
Cc1cc(N/N=C/c2ccc(O)cc2)c2cccc(C)c2n1 | -6 | -11 | 47 | 19 | -56 | 0
Cc1nc(SCC(=O)NNC(=O)c2ccc(F)cc2)c2ccccc2n1 | -3 | . | . | . | 16 | .
COc1ccc(C(CC(=O)c2ccc(C)cc2)C(C#N)C#N)cc1OC (stereo not drawn) | 6 | -6 | -40 | 73* | 19 | 50
O=C(NCc1ccncc1)C(=O)N/N=C/c1ccc(OCc2ccccc2)cc1 | -63 | -11 | 3 | 18 | 15 | 4
COc1ccc(C(=O)Nn2c(CC(C)C)nc3cc(Cl)ccc3c2=O)c(OC)c1 | 8 | -9 | 20 | 6 | -13 | -4
COc1ccc2[nH]cc(C(=O)CN3CC(C)CC(C)C3)c2c1 (stereo not drawn) | -13 | 3 | -3 | -13 | 5 | 2
Nc1ccccc1NC1CCCCC1 | . | 0 | . | . | . | .
Cc1nc2ccc(C(=O)Nc3ccccc3Cl)cc2s1 | -86 | 18 | 8 | -17 | -108 | -24
COCCCn1c(=N)c(C(N)=S)cc2c(=O)n3cccc(C)c3nc21 | 2 | . | 68* | -3 | -6 | -3
CN(C)c1ccc(NC(=O)/C=C/c2ccccc2Cl)cc1 | -68 | -6 | 12 | 54* | -24 | 20
COc1cc(OC)c2cc(C(=O)N/N=C/c3ccccc3O)[nH]c2c1 | 24 | -7 | 9 | 12 | -16 | -2
O=C1CC(c2ccccc2)Cc2nc(N3CCc4ccccc43)ncc21 (stereo not drawn) | 8 | -5 | -14 | 4 | 1 | 0
O=C1c2ccccc2C2=Nc3ccccc3SC(c3cccc(F)c3)C12 (stereo not drawn) | 32 | -11 | 56* | -4 | -50 | 3
CCOC(=O)C1CCCN(C(=O)COC(=O)c2cccs2)C1 (stereo not drawn) | 4 | . | . | . | 12 | .
O=C1CN(C(=O)COc2cccc(F)c2)c2ccccc2N1 | 2 | -4 | 3 | -4 | 22 | 3
Cc1ccc(/C=C2\SC(=S)N(/N=C/c3cc([N+](=O)[O-])ccc3O)C2=O)o1 | -4 | 0 | 5 | 11 | 22 | 3
O=C(O)c1cc(S(=O)(=O)NC(Cc2c[nH]c3ccccc23)C(=O)O)ccc1Cl (stereo not drawn) | 8 | -9 | -8 | -2 | -1 | -6
CCOC(=O)C1=CNS(=O)(=O)NC1c1ccc(C[C@H](NC(=O)CNC(=O)CCc2ccccc2)C(N)=O)cc1 (stereo partly drawn) | . | . | . | . | 3 | .
COc1ccc(-n2ncc3c(N4CCCCC4)ncnc32)cc1 | 15 | -8 | 3 | -84 | -26 | -81*
Cc1c(/C(O)=C2\C(=O)C(=O)N(CCN(C)C)C2c2ccccc2)cnn1-c1ccccc1 (stereo not drawn) | 5 | -1 | 3 | -63 | -48 | -63*
CC(=O)c1c(N2CCN(c3ccccc3)CC2)nc(=S)n(-c2ccccc2)c1C | 0 | -8 | 13 | 4 | -18 | 0
